Results: ChEMBL document CHEMBL4007420, “Structural Optimization and Pharmacological Evaluation of Inhibitors Targeting Dual-Specificity Tyrosine Phosphorylation-Regulated Kinases (DYRK) and CDC-like kinases (CLK) in Glioblastoma” (J Med Chem, 2017)
Active and inactive are the calls of the source. No cut-off for these calls is given here.

Assays:
U-251 [1] = test: Cytotoxicity against human U251 cells assessed as reduction in cell viability after 3 days by Alamar blue assay; assay type: functional, cell-based; details: U-251, 72 h
A 172 [2] = test: Antimigratory activity in human A172 cells assessed as velocity of migration at 10 uM measured up to 20 hrs by wound scratch assay (reference value: 2650 to 3123 micrometer/hr); assay type: functional
Summary of the method: (§1)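 Wound-healing migration assay: cell movement across the wound is measured as velocity (µm/h). Compounds were tested at 0, 1.0, 5.0 and 10.0 µM. Values are mean ± SEM of 3 independent experiments.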

A 172 [3] = test: Antiinvasive activity in human A172 cells assessed as velocity of invasion at 1 uM measured up to 20 hrs by matrigel assay (reference value: 2659 to 3047 micrometer/hr); assay type: functional
[4] = target: T1, Dual specificity tyrosine-phosphorylation-regulated kinase 2 (Homo sapiens, UniProt Q92630); test: Inhibition of DYRK2 (unknown origin) using woodtide as substrate after 40 mins in presence of [gamma-33P]ATP by microbeta scintillation counting
T1 sequence (Q92630 whole entry): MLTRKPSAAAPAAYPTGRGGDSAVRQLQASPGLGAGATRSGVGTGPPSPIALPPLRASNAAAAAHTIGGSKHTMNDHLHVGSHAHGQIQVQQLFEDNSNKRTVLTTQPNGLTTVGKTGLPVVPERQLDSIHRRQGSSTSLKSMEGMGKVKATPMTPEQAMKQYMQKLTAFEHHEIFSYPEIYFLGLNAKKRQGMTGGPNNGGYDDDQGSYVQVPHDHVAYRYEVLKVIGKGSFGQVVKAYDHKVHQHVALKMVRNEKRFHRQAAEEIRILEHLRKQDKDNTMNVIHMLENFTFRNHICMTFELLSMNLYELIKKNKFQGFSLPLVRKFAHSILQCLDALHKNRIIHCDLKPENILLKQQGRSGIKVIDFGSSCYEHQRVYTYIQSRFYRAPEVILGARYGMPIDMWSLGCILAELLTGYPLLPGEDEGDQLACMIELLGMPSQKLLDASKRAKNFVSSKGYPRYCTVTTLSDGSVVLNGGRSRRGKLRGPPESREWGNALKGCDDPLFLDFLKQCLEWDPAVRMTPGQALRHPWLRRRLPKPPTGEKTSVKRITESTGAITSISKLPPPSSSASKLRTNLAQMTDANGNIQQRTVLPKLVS

U-251 [5] = test: Antiinvasive activity in human U251 cells assessed as velocity of invasion at 1 uM measured up to 20 hrs by matrigel assay (reference value: 1151 to 1710 micrometer/hr); assay type: functional
U-251 [6] = test: Antimigratory activity in human U251 cells assessed as velocity of migration at 1 uM measured up to 20 hrs by wound scratch assay (reference value: 2159 to 2653 micrometer/hr); assay type: functional; summary of the method: as §1
A 172 [7] = test: Antiinvasive activity in human A172 cells measured up to 20 hrs by matrigel assay; assay type: functional, cell-based
A 172 [8] = test: Cytotoxicity against human A172 cells assessed as reduction in cell viability after 3 days by Alamar blue assay; assay type: functional, cell-based; details: A 172, 72 h
U-251 [9] = test: Antimigratory activity in human U251 cells assessed as velocity of migration at 10 uM measured up to 20 hrs by wound scratch assay (reference value: 2159 to 2653 micrometer/hr); assay type: functional; summary of the method: as §1
[10] = Antimigratory activity in patient-derived RN1 cells at 5 uM measured up to 20 hrs by wound scratch assay; assay type: functional; details: Homo sapiens, RN1, 20 h; summary of the method: as §1
U-251 [11] = test: Antiinvasive activity in human U251 cells assessed as velocity of invasion at 5 uM measured up to 20 hrs by matrigel assay (reference value: 1151 to 1710 micrometer/hr); assay type: functional
[12] = target: T2, Dual specificity tyrosine-phosphorylation-regulated kinase 1A (Homo sapiens, UniProt Q13627); test: Binding affinity to DYRK1A in human U251 […] preincubated for 1 hr followed by incubation at 54 degreeC for 3 mins by isothermal dose-response fingerprint assay
Summary of the method: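 Isothermal dose-response fingerprint: intact U251 cells were treated for 1 h across 0–20 µM, then heated at 54 °C. The soluble fraction was extracted with aqueous buffer and DYRK1A was detected by Western blot. Results are mean ± SEM of 2 independent experiments.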

[13] = Antimigratory activity in patient-derived RN1 cells assessed as velocity of migration at 10 uM measured up to 20 hrs by wound scratch assay (reference value: 937 to 1174 micrometer/hr); assay type: functional, Homo sapiens; summary of the method: as §1
[14] = target: Dual specificity tyrosine-phosphorylation-regulated kinase 1B (Homo sapiens, UniProt Q9Y463); test: Stabilization of DYRK1B in human U251 cell lysate at 10 uM preincubated for 1 hr followed by incubation at 40 to 70 degreeC for 3 mins by cellular thermal shift assay
Chain of Dual specificity tyrosine-phosphorylation-regulated kinase 1B (Q9Y463 whole entry, looked up): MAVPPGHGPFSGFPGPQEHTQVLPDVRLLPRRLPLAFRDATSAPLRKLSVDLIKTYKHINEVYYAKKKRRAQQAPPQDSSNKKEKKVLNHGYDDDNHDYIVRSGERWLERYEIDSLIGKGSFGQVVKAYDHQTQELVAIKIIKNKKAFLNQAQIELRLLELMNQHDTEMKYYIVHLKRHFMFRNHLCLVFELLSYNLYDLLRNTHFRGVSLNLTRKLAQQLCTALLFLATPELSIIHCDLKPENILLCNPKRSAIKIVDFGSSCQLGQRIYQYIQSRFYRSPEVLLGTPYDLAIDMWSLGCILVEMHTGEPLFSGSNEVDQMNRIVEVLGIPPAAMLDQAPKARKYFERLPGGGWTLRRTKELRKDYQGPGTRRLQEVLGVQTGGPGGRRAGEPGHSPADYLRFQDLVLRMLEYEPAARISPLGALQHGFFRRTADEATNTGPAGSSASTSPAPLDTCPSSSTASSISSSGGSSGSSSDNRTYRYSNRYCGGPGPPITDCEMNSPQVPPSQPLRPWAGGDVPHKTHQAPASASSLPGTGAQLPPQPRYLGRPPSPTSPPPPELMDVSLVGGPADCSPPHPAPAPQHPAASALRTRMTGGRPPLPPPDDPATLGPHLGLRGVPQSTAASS

[15] = Cytotoxicity against patient-derived RN1 cells assessed as reduction in cell viability after 3 days by Alamar blue assay; assay type: functional, cell-based; details: Homo sapiens, RN1, 72 h
Summary of the method: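 The patient-derived glioblastoma lines were grown as stem cells under defined conditions to keep the phenotype and genotype of the resected tumours. Viability after treatment was read with Alamar blue.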

[16] = target: T2, Dual specificity tyrosine-phosphorylation-regulated kinase 1A; test: Stabilization of DYRK1A in human U251 cell lysate at 10 uM preincubated for 1 hr followed by incubation at 40 to 70 degreeC for 3 mins by cellular thermal shift assay

IC50 [4]: 0.567 µM
IC50 [12]: 0.711 µM
Activity [14]: Active
Activity [16]: Active
Compound: Nc1ccc(-c2cnc3[nH]cc(-c4ccc(O)cc4)c3c2)cc1
EC50 (U-251 [1]): 1.6 to 4.6 µM
Activity (A 172 [2]): 131 um/hr
Activity (A 172 [3]): 2675 um/hr
Activity (U-251 [5]): 1139 um/hr
Activity (U-251 [6]): 1247 um/hr
inhibition (A 172 [7]): Dose-dependent effect
EC50 (A 172 [8]): 1.6 to 4.6 µM
Activity (U-251 [9]): 129 um/hr
inhibition at 5 µM [10]: > 75%
Activity (U-251 [11]): 234 um/hr
Activity [13]: 208 um/hr
EC50 [15]: 1.1 µM
